The nature of data set [1]: Intrinsic clearance in human liver microsomes assessed as metabolic turnover. In general terms: Liver microsomes are a subcellular fraction often used to study metabolism.
Data set [2] is described as follows: Intrinsic clearance in rat liver microsomes assessed as metabolic turnover.
The next data set has as its target Cathepsin B (Homo sapiens, UniProt P07858). Briefly: Inhibition of human recombinant CatB assessed as suppression of enzyme-mediated Z-Arg-Arg-AMC cleavage by QFRET assay. The procedure, abridged:
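Recombinant human Cat B at 0.5 nM final was preincubated with compound for 30 min at room temperature. Z-Arg-Arg-AMC (100 μM final) was added in potassium phosphate buffer, pH 6.4, incubated 1 h, then stopped with acetic acid. Fluorescence read at ex 360/em 425 nm with background correction; IC50 by nonlinear regression.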

In data set [3] the target is T1, Cathepsin K (Canis lupus familiaris, UniProt Q3ZKN1).
T1 sequence (Q3ZKN1 whole entry): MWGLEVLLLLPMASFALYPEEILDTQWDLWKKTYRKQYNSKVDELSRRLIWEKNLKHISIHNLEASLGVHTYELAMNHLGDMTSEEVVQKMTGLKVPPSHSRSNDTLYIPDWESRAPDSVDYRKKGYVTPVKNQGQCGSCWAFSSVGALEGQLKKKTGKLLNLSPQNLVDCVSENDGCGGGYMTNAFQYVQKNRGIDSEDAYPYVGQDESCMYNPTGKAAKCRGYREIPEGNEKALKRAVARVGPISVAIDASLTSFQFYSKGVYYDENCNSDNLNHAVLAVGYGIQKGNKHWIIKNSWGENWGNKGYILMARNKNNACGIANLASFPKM
The experiment in a line: Inhibition of dog recombinant CatK assessed as suppression of enzyme-mediated Z-Phe-Arg-AMC cleavage by QFRET assay. An outline of the steps: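 Recombinant dog Cat K at 0.5 nM final was preincubated with compound for 30 min at room temperature. Z-Phe-Arg-AMC (15 μM final) was added in sodium acetate buffer, pH 5.5, and incubated 1 h at room temperature in the dark, then stopped with 7.5% acetic acid. Fluorescence read at ex 360/em 425 nm; IC50 by nonlinear regression.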

Data set [4] is described as follows: Lipophilicity, log D of the compound at pH 7.4. Conditions: buffer.
Data set [5] is described as follows: Intrinsic clearance in human hepatocytes assessed as metabolic turnover measured per 10^6 cells.
The target in data set [6] is T2, Cathepsin K (Homo sapiens, UniProt P43235).
T2 sequence (P43235 whole entry): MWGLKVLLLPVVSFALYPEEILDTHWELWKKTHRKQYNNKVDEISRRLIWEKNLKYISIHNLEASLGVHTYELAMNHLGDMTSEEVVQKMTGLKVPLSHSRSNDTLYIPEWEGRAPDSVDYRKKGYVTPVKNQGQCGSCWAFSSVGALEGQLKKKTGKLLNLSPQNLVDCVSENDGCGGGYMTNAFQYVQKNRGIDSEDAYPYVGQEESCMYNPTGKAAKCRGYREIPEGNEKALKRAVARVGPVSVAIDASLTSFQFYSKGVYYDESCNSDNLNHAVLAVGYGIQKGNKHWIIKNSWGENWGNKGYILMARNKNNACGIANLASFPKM
Briefly: Inhibition of human recombinant CatK assessed as suppression of enzyme-mediated Z-Phe-Arg-AMC cleavage incubated for 1 hrs by QFRET assay.

A short description of data set [7]: in vivo. Conditions: Beagle, dog, plasma, iv, 1 mg/kg.
The nature of data set [8]: Half life in Beagle dog at 1.0 mg/kg, iv administered as single dose. The settings on record: in vivo.
Data set [9] can be described thus: in vivo. Conditions: Alderley Park Han Wistar, rat, plasma, iv, 2 mg/kg.
Data set [10] in a line: Volume of distribution at steady state in Beagle dog at 1.0 mg/kg, po and 1.0 mg/kg, iv administered as single dose. Format: ADME, organism-based, Canis lupus familiaris. The settings on record: in vivo, read-out: Vdss. The procedure, abridged:
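Beagle dogs, fasted. Given single iv dose of 1.0 mg/kg as a solution in 10% DMSO/90% Sorensons and single po dose of 1.0 mg/kg as a suspension in 5% DMSO/95% HPMC/TWEEN. At least two experiments, each with two animals.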

A further data set has as its system Canis familiaris. Briefly: In-vivo inhibition of CatK in orally dosed Alderley Park Beagle dog assessed as reduction in CTX-1 level at 0.1 to 2 mg/kg, po qd by ELISA. The class given is functional, organism-based. Conditions: Canis lupus familiaris. An outline of the steps:
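Male Alderley Park Beagles (12−14 months, 14−17 kg) gavaged at 0.1, 0.3 or 2.0 mg/kg in 5% DMSO + 95% HPMC/Tween, 5 mL/kg, with dosing started at the same time of day. Jugular blood was clotted ≥1 h at room temperature and serum spun down. Serum CTX-1 was measured by CrossLaps ELISA; points are mean n = 2.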
On the technique in general: In an ELISA, binding on a coated surface is turned into a signal by an enzyme label.

A further data set deals with Cathepsin S (Homo sapiens, UniProt P25774). The experiment in a line: Inhibition of human recombinant CatS assessed as suppression of enzyme-mediated Z-Val-Val-Arg-AMC cleavage by QFRET assay. The procedure, abridged:
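Recombinant human Cat S at 0.5 nM final was preincubated with compound for 30 min at room temperature. Z-Val-Val-Arg-AMC (100 μM final) was added in potassium phosphate buffer, pH 6.4, incubated 1 h, then stopped with acetic acid. AMC fluorescence read at ex 360/em 425 nm; IC50 by nonlinear regression.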

Data set [11] is described as follows: Half life in Alderley Park Han Wistar rat at 2.0 mg/kg, iv administered as single dose. Conditions: in vivo.
A short description of data set [12]: Intrinsic clearance in dog hepatocytes assessed as metabolic turnover measured per 10^6 cells.
Data set [13] can be described thus: Volume of distribution at steady state in Alderley Park Han Wistar rat at 2.0 mg/kg, po and 2.0 mg/kg, iv administered as single dose. The class given is ADME, organism-based. The settings on record: in vivo, read-out: Vdss. The procedure, abridged:
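Male Alderley Park Han Wistar rats, fed. Given single iv dose of 2.0 mg/kg as a solution in 40% DMA/water and single po dose of 2.0 mg/kg as a suspension in 5% DMSO/95% HPMC/TWEEN. At least two experiments, each with two animals.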

Data set [14] is described as follows: Fraction unbound in human serum. Format: ADME, cell-free. An outline of the steps: (§1)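 Serum or plasma protein binding reported as percentage free. Each value is the mean of at least n = 2 experiments.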
Data set [15] can be described thus: Oral bioavailability in Alderley Park Han Wistar rat at 2.0 mg/kg administered as single dose. The class given is ADME, organism-based. Conditions: in vivo. An outline of the steps:
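Fed male Alderley Park Han Wistar rats dosed po at 2.0 mg/kg as a suspension in 5% DMSO/95% HPMC/TWEEN; iv reference dose 2.0 mg/kg in 40% DMA/water. Single doses, at least two experiments of two animals each.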

Data set [16] in a line: Fraction unbound in rat serum. The class given is ADME, cell-free. An outline of the steps: as §1
Data set [17] can be described thus: Oral bioavailability in Beagle dog at 1.0 mg/kg administered as single dose. Conditions: in vivo.
A further data set addresses Procathepsin L (Homo sapiens, UniProt P07711). Briefly: Inhibition of human recombinant CatL assessed as suppression of enzyme-mediated Z-Phe-Arg-AMC cleavage by QFRET assay. The procedure, abridged:
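Recombinant human Cat L at 0.1 nM final was preincubated with compound for 30 min, then Z-Phe-Arg-AMC (10 μM final) was added. QFRET cleavage was run 1 h at room temperature and stopped with acetic acid. Fluorescence read at ex 360/em 425 nm; IC50 by variable-slope nonlinear regression.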

A short description of data set [18]: Fraction unbound in dog serum. Format: ADME, cell-free, Canis lupus familiaris. An outline of the steps:
as §1

Activity calls are given as the source filed them. No cut-off for these calls is given here. Some results are limits rather than exact numbers.

Sequence of Cathepsin S (P25774 whole entry): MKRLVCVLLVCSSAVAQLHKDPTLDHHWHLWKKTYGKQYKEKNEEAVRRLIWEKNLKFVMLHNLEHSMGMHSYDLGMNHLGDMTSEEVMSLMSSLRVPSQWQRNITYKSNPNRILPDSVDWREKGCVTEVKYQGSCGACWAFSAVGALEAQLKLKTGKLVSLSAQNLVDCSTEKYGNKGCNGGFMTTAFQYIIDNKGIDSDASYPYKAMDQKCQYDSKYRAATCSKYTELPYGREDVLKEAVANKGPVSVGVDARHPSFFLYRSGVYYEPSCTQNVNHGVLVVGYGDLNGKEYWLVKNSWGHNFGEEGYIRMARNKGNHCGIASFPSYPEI
Sequence of Procathepsin L (P07711 whole entry): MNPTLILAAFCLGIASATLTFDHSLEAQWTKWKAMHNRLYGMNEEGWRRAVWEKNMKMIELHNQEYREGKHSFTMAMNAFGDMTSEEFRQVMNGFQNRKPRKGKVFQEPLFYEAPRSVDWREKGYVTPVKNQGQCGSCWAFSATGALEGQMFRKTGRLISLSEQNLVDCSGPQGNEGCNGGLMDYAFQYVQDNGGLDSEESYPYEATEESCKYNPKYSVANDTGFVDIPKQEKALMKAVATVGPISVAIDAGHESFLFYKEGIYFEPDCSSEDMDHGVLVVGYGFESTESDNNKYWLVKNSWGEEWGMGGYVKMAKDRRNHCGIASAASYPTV

`COc1cccc2c3c([nH]c12)CCN(C(=O)[C@@H]1CCCC[C@H]1C(=O)NC1(C#N)CC1)C3`: the microsomal CLint worked out at 16 µL/min/mg in [1] and 67 µL/min/mg in data set [2]. For the same compound, the IC50 on Cathepsin B was greater than 2900 nM; at Cathepsin K [3] it was 0.8 nM; at Cathepsin K [6] it was less than 1 nM; at Cathepsin S it was greater than 4000 nM; on Procathepsin L, “Not Active”. This compound also returned a logD in [4] of 2.7. Moreover, the figures for the hepatocyte CLint in data set [5] and in data set [12] were 5.3 µL/min/1e6 cells and 2.5 µL/min/1e6 cells, respectively. In addition, the clearance amounted to 10 mL/min/kg in the data set “in vivo [7]” and 53 mL/min/kg in the data set “in vivo [9]”. In addition, the half-life is 1.5 h in data set [8] and 1 h in data set [11]. Also, the results for the Vd in data set [10] and in [13] were 1.7 L/kg and 2.3 L/kg, respectively. Moreover, the inhibition entry in the data set on Canis familiaris is “Active”. For the same compound, the fraction unbound in data set [14] worked out at 0.17; in data set [16] it was 0.17; in data set [18], 0.22. Moreover, the bioavailability is 28% in data set [15] and 65% in [17].

For orientation: microsomal CLint means the rate of metabolic loss divided by the concentration. Broadly, the IC50 is the concentration that gives 50% inhibition. The term logD denotes the decadic logarithm of the distribution of all forms, ionised or not, between an organic phase and buffer at a given pH. What is called hepatocyte CLint is the capacity of the preparation to metabolise the compound, expressed as a volume cleared per time. Usually clearance stands for a measure of how efficiently the substance is removed, as volume per time. A lower clearance goes with a low capacity for elimination. What is called half-life is how long it takes for the measured level to halve. A high value points to slow loss. In general, fraction unbound refers to free concentration divided by total concentration. A low value points to extensive binding. Usually bioavailability stands for dose-corrected exposure relative to a reference, in per cent. High values mean good availability, low ones poor availability.

The values are drawn from ChEMBL document CHEMBL2163205 (J Med Chem, 2012).
